Assay results published in ChEMBL document CHEMBL4024800, “α-Amino-β-carboxymuconate-ε-semialdehyde Decarboxylase (ACMSD) Inhibitors as Novel Modulators of De Novo Nicotinamide Adenine Dinucleotide (NAD+) Biosynthesis” (J Med Chem, 2018).
Values after ≈ are worked out from the molar mass of the structure shown. Active and inactive are the calls of the source. The calls are words filed in the database; no cut-off is given here.

Tests used:
[1] = AUClast in mouse blood at 5 mg/kg, po measured up to 8 hrs post dose; format: ADME, organism-based; parameters: time < 8 hr, dose 5 mg/kg, route oral
How it was run: (§1)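 Mice dosed orally at 5 mg/kg in 0.5% (w/v) HPMC in water with 5% (v/v) DMSO; blood, liver and kidney concentrations followed to 8 h. AUC0–8h given in h·ng/mL; parameters reported as means.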

[2] = target: T1, Cytochrome P450 3A1 (Rattus norvegicus, UniProt P04800); assay: Inhibition of recombinant rat CYP3A1 expressed in baculosomes expression system using fluorogenic-BOMCC as substrate by fluorescent homogeneous assay; format: ADME
T1 sequence (P04800 whole entry): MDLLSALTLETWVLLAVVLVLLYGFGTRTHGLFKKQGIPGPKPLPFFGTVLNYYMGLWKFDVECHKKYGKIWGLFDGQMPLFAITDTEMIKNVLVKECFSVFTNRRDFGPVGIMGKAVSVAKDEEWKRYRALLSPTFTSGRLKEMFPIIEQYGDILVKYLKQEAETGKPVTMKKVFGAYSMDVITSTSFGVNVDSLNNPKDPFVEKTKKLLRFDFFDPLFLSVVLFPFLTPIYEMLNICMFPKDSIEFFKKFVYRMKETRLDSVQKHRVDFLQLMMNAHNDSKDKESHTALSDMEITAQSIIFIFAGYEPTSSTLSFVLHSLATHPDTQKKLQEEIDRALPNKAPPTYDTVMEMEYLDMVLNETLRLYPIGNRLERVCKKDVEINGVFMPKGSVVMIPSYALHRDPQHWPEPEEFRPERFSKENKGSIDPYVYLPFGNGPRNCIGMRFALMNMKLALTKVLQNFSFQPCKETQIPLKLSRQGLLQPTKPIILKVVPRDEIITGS
How it was run: (§2)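 Recombinant CYP baculosomes with fluorogenic substrates, at concentrations below their Km; homogeneous fluorescence read-out, run in triplicate. IC50 classes: <1 μM potent, 1–10 μM moderate, >10 μM weak or none.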

[3] = Volume of distribution at steady state in CD1 mouse at 0.5 mg/kg, iv measured up to 24 hrs post dose; format: ADME, organism-based; details: in vivo, read-out: Vdss
How it was run: (§3)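 Mice given 0.5 mg/kg IV in saline containing 5% (v/v) DMSO and 20% (v/v) PEG400; blood pharmacokinetic parameters reported as means.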

[4] = target: T2, 2-amino-3-carboxymuconate-6-semialdehyde decarboxylase (Homo sapiens, UniProt Q8TDX5); assay: Inhibition of ACMSD in human primary hepatocytes assessed as increase in intracellular NAD+ levels at 5 uM after 48 hrs by NAD/NADH-Glo assay; format: cell-based
Target sequence in this assay (Q8TDX5 whole entry, looked up): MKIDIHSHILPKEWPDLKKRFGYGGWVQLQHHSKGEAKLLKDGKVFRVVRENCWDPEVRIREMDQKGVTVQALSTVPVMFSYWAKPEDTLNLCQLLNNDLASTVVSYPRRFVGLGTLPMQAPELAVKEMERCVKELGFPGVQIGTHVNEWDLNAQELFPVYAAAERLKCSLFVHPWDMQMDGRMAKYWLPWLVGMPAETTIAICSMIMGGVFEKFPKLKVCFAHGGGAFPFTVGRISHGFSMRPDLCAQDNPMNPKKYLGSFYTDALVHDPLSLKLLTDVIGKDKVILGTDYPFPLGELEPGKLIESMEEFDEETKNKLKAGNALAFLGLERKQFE

[5] = Drug uptake in mouse central nervous system at 5 mg/kg, po in presence of P-gp inhibitor Elacridar; format: ADME, organism-based; details: in vivo
[6] = target: Voltage-gated inwardly rectifying potassium channel KCNH2 (Homo sapiens, UniProt Q12809); assay: Displacement of red fluorescent channel ligand tracer from human ERG expressed in CHO cell membranes
How it was run: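 Fluorescence polarisation kit: membranes from CHO cells stably expressing hERG, with a red fluorescent high-affinity tracer; competitors detected by tracer displacement, seen as lowered polarisation. Final DMSO 1%; E-4031 reference.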

[7] = target: T2, 2-amino-3-carboxymuconate-6-semialdehyde decarboxylase; assay: Inhibition of human ACMSD expressed in Pichia pastoris using ACMS as substrate by coupled spectrophotometric assay
How it was run: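 Recombinant enzyme purified from Pichia pastoris; ACMS substrate generated in a pre-assay mix from 10 μM 3-hydroxyanthranilic acid by Ralstonia metallidurans 3-hydroxyanthranilate 3,4-dioxygenase, formation monitored at 360 nm. Enzyme and compound then added together; activity from initial rate of absorbance decrease minus a no-enzyme control. Serial dilutions, 1.0% DMSO throughout. IC50 from concentration–response curves, mean ± SD of three independent experiments.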
Target sequence in this assay (Q8TDX5 whole entry): as the sequence (Q8TDX5 whole entry, looked up) above

[8] = Solubility of compound in PBS buffer at pH 7.4 after 24 hrs by UV/vis-spectroscopic analysis; format: physicochemical
How it was run: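 Compound in PBS pH 7.4 with 1% DMSO mixed, incubated 24 h and vacuum-filtered; filtrate read by UV/vis and relative solubility calculated from summed readings against a standard. Reported in mg/mL.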

[9] = AUClast in CD1 mouse at 0.5 mg/kg, iv measured up to 24 hrs post dose; format: ADME, organism-based; parameters: dose 0.5 mg/kg, time < 24 hr, route intravenous; details: in vivo; how it was run: as §3
[10] = target: T3, Vitamin D3 receptor (Homo sapiens) (UniProt P11473); assay: Activity at VDR (unknown origin)
T3 sequence (whole entry): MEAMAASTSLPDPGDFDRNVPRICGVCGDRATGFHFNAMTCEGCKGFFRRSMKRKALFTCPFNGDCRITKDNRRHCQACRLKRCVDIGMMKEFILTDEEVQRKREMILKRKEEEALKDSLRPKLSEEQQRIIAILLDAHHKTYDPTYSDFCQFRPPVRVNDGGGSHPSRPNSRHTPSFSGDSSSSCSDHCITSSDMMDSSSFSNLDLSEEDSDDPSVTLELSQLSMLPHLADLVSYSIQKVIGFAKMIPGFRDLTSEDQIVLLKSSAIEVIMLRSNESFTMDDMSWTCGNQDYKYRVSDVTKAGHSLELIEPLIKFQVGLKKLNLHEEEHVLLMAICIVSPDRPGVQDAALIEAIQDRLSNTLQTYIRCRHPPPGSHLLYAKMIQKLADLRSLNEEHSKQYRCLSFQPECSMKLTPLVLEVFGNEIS
How it was run: (§4)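 Eight-point serial dilutions tested in an in-house AlphaScreen-based nuclear receptor panel; activity derived from nonlinear regression curves.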

[11] = target: Cytochrome P450 3A4 (Homo sapiens, UniProt P08684); assay: Inhibition of recombinant human CYP3A4 expressed in baculosomes expression system using fluorogenic-BOMCC as substrate by fluorescent homogeneous assay; format: ADME; how it was run: as §2
[12] = species: Homo sapiens; assay: Activity at PPAR (unknown origin); how it was run: as §4
[13] = Oral bioavailability in CD1 mouse at 5 mg/kg measured up to 8 hrs after dose; format: ADME, organism-based; details: in vivo; how it was run: as §1
[14] = AUClast in mouse kidney at 5 mg/kg, po measured up to 8 hrs post dose; format: ADME, organism-based; parameters: time < 8 hr, dose 5 mg/kg, route oral; how it was run: as §1
[15] = target: Cytochrome P450 2D6 (Homo sapiens, UniProt P10635); assay: Inhibition of recombinant human CYP2D6 expressed in baculosomes expression system using fluorogenic-BOMCC as substrate by fluorescent homogeneous assay; format: ADME; how it was run: as §2
[16] = Apparent passive permeability from apical to basolateral side in MDCK2-MDR1 cells at 3 uM after 90 mins by LC-MS/MS analysis; format: ADME, cell-based, Canis lupus familiaris; details: dog, MDCK-MDR1
How it was run: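 MDCKII-MDR1 monolayers, HBSS transport medium pH 7.4; compound 3 μM for 90 min, run with and without a P-gp inhibitor, n = 3. Quantified by LC-MS/MS as analyte/internal-standard peak-area ratio; monolayer integrity checked with Lucifer yellow. Papp given in nm/sec, A>B.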

Cytochrome P450 3A4, sequence (P08684 whole entry): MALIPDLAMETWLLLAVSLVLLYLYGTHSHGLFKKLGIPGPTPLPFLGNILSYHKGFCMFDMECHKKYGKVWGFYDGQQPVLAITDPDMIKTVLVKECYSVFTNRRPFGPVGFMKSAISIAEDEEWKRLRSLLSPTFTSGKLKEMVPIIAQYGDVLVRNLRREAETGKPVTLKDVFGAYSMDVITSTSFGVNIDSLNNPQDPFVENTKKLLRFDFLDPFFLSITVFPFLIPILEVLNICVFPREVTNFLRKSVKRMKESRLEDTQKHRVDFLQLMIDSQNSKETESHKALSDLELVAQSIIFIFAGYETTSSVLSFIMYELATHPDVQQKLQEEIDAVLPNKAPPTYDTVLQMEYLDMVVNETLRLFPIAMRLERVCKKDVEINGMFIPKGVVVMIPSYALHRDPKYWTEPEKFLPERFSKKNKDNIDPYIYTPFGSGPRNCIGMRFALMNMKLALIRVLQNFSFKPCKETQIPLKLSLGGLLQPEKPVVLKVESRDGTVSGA
Cytochrome P450 2D6, sequence (P10635 whole entry): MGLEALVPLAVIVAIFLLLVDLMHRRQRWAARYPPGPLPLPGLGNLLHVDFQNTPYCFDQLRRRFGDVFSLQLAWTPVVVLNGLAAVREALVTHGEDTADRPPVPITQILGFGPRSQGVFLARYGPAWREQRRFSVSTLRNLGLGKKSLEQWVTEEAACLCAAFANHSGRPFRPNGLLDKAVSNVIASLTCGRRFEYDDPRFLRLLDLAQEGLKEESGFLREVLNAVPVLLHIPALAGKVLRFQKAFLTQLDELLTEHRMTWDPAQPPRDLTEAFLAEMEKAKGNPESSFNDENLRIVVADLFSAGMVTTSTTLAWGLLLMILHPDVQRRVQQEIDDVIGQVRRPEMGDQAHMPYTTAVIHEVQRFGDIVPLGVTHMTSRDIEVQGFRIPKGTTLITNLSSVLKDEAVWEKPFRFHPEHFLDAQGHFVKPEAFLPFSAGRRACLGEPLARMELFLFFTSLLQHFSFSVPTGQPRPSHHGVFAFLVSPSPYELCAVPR
Voltage-gated inwardly rectifying potassium channel KCNH2, sequence (Q12809 whole entry): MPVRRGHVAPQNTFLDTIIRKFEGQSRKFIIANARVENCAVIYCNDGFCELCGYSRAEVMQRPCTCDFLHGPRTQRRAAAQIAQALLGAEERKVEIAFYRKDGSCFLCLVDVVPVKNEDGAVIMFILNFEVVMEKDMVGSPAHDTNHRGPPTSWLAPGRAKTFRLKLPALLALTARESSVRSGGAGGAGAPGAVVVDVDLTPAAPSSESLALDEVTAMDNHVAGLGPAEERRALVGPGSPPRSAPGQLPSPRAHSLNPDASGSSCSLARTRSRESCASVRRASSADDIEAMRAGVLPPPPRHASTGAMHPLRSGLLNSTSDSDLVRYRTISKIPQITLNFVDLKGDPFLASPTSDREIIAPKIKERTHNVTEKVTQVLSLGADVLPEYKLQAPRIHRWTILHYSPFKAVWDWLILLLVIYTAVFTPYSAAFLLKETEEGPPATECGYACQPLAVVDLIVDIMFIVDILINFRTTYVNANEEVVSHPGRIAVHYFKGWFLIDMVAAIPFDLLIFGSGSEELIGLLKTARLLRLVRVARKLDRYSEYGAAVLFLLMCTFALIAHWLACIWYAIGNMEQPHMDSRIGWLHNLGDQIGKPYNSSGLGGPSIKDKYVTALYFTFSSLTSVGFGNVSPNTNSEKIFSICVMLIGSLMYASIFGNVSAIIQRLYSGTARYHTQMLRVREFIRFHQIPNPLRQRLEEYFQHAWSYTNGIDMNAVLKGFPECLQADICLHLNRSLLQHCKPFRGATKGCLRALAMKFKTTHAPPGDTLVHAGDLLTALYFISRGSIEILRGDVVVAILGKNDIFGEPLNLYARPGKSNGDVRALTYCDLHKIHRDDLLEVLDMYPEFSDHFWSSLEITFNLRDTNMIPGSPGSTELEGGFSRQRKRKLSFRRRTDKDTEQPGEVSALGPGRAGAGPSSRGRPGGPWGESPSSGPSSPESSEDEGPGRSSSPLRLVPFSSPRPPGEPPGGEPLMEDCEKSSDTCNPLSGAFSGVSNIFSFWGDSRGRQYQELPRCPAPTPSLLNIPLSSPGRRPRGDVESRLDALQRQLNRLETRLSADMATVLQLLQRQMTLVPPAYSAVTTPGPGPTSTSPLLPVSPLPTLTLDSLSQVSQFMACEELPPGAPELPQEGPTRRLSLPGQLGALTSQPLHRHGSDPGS

For `N#Cc1c(-c2cccs2)nc(SCc2cccc(CC(=O)O)c2)[nH]c1=O`, the AUC(0-t) at 8 h [1] was 12700 ng·h/mL, the IC50 [2] was > 10 µM and the Vd [3] was 0.273 L/kg. For the same compound, the inhibition [4] was “Active”, the Drug uptake [5] was “Not Active” and the “inhibition (INH)” value [6] was “Not Active”. It also gave an IC50 [7] of 0.013 µM, a solubility at 24 h [8] of 800 µg/mL (≈ 2090 µM) and an AUC(0-t) at 24 h [9] of 10700 ng·h/mL. For the same compound, the Activity [10] was “inactive”, the IC50 [11] was > 10 µM and the Activity [12] was “inactive”. The bioavailability [13] was 12%, the AUC(0-t) at 8 h [14] was 36600 ng·h/mL and the IC50 [15] was > 10 µM. For the same compound, the Papp A→B at 1.5 h, 3 µM [16] was 0.456 ×10⁻⁶ cm/s.
